High-throughput results deposited in PubChem BioAssay by The Scripps Research Institute Molecular Screening Center.
Compounds with a hit are over-represented: about 1.8% of the library has one in this group of screens.
M5 PAM = potentiates acetylcholine response at human M5 receptor; P08912; CHO-K1 hM5, Fluo-8 calcium, ACh EC20 PAM; 0% = ACh EC20, 100% = ACh EC100; activation, % at 3 µM; 0.3% of 360,000 active; AID 624038;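 active = activation above the run cutoff, the mean activation of all test compounds plus 3 SD, cut at about 18% in these data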
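Replicates: One well per compound, no replicates | System: Human M5 receptor in CHO-K1 cells | Benchmarks: Low control EC20 acetylcholine (0%), high control EC100 acetylcholine (100%) | Probe or stimulus: Acetylcholine, EC20 level | Times: Fluo-8 loading 80 min at 37 °C plus 30 min room temperature | Signal: Intracellular calcium via Fluo-8 fluorescence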
M5 ag = agonists of human muscarinic M5 receptor (CHRM5). P08912. CHO-K1 hM5 cells, Fluo-8 calcium fluorescence; 0% DMSO wells, 100% maximal acetylcholine response. activation, % at 3 µM. 0.19% of 360,000 active. AID 624037;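 active = activation above the run's mean over test compounds plus 3 SD, cut at about 23% in these data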;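 also: signal is peak over basal fluorescence ratio across the kinetic read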
CHRM5 antagonist = antagonists of human muscarinic M5 receptor (CHRM5). inhibition, % at 3 µM. CHO-hM5 cells, Fluo-8 calcium fluorescence, ACh EC80. P08912. 0.59% of 360,000 active;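 active = inhibition above a per-plate cutoff, the mean of that plate's test compounds plus 3 SD, cut at about 27% in these data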;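 also: 0% = acetylcholine EC80 with DMSO and 100% = DMSO without agonist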
CHRM4 agonist = agonists of human muscarinic M4 receptor (CHRM4); CHO-K1 hM4/Gqi5, Fluo-8 calcium fluorescence; vehicle 0%, full acetylcholine response 100%; AID 624127; P08173; activation, % at 3 µM; 0.14% of 360,000 active;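 active = activation above the run mean over all test wells plus 3 SD, cut at about 32% in these data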;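 also: peak over basal fluorescence ratio per well then scaled between controls; 0% = DMSO wells and 100% = acetylcholine at EC100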
Target sequence (P08173 whole entry, looked up): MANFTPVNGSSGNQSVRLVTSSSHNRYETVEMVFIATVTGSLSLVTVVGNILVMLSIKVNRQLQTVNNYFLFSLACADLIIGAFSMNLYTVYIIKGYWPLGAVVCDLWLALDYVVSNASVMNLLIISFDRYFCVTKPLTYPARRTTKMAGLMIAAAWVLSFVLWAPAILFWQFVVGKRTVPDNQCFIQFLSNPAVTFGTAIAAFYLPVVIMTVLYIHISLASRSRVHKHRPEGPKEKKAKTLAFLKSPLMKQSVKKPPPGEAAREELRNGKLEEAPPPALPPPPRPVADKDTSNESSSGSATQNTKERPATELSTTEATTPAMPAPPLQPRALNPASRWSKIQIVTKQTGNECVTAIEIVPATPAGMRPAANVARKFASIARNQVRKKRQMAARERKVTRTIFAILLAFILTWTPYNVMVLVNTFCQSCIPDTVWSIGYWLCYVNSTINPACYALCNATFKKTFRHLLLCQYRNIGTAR
CHRM4 PAM = positive allosteric modulators of human muscarinic M4 receptor; P08173; 0.4% of 360,000 active; activation, % at 3 µM; CHO-K1 hM4/Gqi5, Fluo-8 calcium fluorescence, ACh EC20; 0% = ACh EC20, 100% = maximal ACh;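 active = activation above its plate's cutoff, the mean activation of sample wells plus 3 SD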
M4 antag = antagonists of human muscarinic M4 receptor (CHRM4); P08173; inhibition, % at 3 µM; 0.73% of 360,000 active; CHO-hM4 cells, ACh EC80, Fluo-8 calcium fluorescence; AID 624125;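 active = inhibition above its plate's cutoff, the mean inhibition of sample wells plus 3 SD, cut at about 27% in these data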;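 also: 0% = acetylcholine EC80 with DMSO and 100% = DMSO without agonist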
Active calls of the source: *.

SMILES | M5 PAM | M5 ag | CHRM5 antagonist | CHRM4 agonist | CHRM4 PAM | M4 antag
CCOC(=O)c1ccc(N)cc1 | -2 | 0 | -4 | 0 | -9 | 2
CC1(C)NC(=O)N(CC(O)COc2ccccc2C(=O)Nc2ccccc2)C1=O (stereo not given) | -14 | 1 | 12 | 11 | -2 | 2
CN1CCN(CC#CCC(O)(c2ccccc2)C2CCCC2)CC1 (stereo not given) | -11 | -8 | 6 | 1 | -13 | 3
COc1ccc(NC(=S)NCc2cccnc2)cc1OC | 20* | -1 | -11 | 4 | 23* | -11
COc1cccc(CNC(=O)[C@@H]2CCCN2C(=O)[C@H]2CCCCN2)c1 | -2 | -1 | -8 | 1 | 5 | -21
CN1CCN(C=Nc2nc3ccccc3nc2N2CCCC2)CC1 | -14 | -13 | 12 | 1 | 1 | -12
CC(C)(O)C#Cc1ccc(CN2CCN(C3CCCC3)C(CCO)C2)cc1 (stereo not given) | 7 | -15 | -2 | 1 | -44 | 28*
Cn1c(=O)[nH]c(=O)c2c1nc(SCC(N)=O)n2Cc1cccc(Br)c1 | 1 | -2 | 5 | 1 | -4 | 7
COc1cc(C)ccc1S(=O)(=O)N1CCN(C23CC4CC(CC(C4)C2)C3)CC1 | -20 | -11 | 3 | -2 | -33 | 89*
COc1ccc(C)cc1N(CC(=O)Nc1cccnc1)S(=O)(=O)c1ccccc1 | -18 | 2 | 29* | 14 | -7 | 4
Cn1ncc([N+](=O)[O-])c1C(=O)N/N=C/c1ccc(F)cc1 | 3 | 1 | -8 | 1 | 31* | 7
COC(=O)c1c(NC(=O)c2ccccc2)sc2c1CC(C)(C)NC2(C)C | -8 | 0 | 0 | 1 | -3 | 0
O=C1c2cccc3c(N4CCCCC4)ccc(c23)C(=O)N1c1ccccn1 | -3 | 3 | 3 | 2 | 3 | -2
CC(NC(=O)CCCc1nnc2n(C)c(=O)c3sccc3n12)c1ccccc1 (stereo not given) | 4 | -5 | 10 | 2 | 4 | 1
O=C(C[C@H]1C(=O)N(Cc2ccccc2)C[C@@H]1c1ccc(Br)cc1)Nc1ccc(Br)cc1 | 0 | -1 | -1 | 0 | -2 | -14
CCOC(=O)c1c(NC(=O)CSc2nnc(-c3ccco3)o2)sc(C(C)=O)c1C | 0 | 1 | -6 | 2 | 0 | -1
O=[N+]([O-])c1cc([N+](=O)[O-])c(Oc2cccc3ccccc23)cc1NN1CCCCC1 | 9 | 3 | -13 | 2 | 30* | -3
NC(=O)c1ccnc2c(O)cccc12 | -2 | 1 | -1 | 3 | 9 | 2
CC1CCC(C(C)C)C(OC(=O)C[n+]2cc(-c3ccc(Cl)cc3)n3c2CCCCC3)C1 (stereo not given) | -16 | -9 | 75* | 2 | -15 | 19
COc1ccc(N(CC(=O)Nc2ccccc2OC)S(=O)(=O)c2ccc(NC(C)=O)cc2)cc1 | -11 | -6 | 32* | 12 | -9 | 3
CCOC(=O)C1=CCN(S(=O)(=O)c2ccc(Br)cc2)C1c1ccccc1 (stereo not given) | -4 | -1 | 2 | 5 | -5 | 1
COc1ccc(OC)c(Nc2nc(N)c([N+](=O)[O-])c(N3CCOCC3)n2)c1 | 0 | 0 | 4 | 8 | -3 | 8
C/C=C(\C)C(=O)NCCN1C2=NC[C@@H](C)N2C[C@H]1Cc1ccc(O)cc1 | 13 | -2 | -4 | 0 | 30* | 0
CC(C)c1ccc(CNC(=O)C(=O)Nc2nccs2)cc1 | -1 | -3 | 6 | 0 | -5 | 4
O=C(C1CCCO1)N1CCC(O)(c2ccccc2)CC1 (stereo not given) | 3 | 2 | -4 | 1 | 20* | 4
O=C(Nc1ccncc1)Nc1cccc(C(F)(F)F)c1 | -12 | 11 | 25 | 18 | -6 | 5
